Experimental data: publication PMC5616206 (Toxicology Reports, 2016)
Entries after “also recorded” stand apart in the source; their conditions may differ.

Assays:
Sprague-Dawley Rats [1] = assay: 13-week subchronic toxicity study on S807; type: in vivo, Crl:CD(SD)IGS BR rats; conditions: 2, 10, 20 mg/kg bw/day food ad-mix, 13 weeks
In short: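 Crl:CD(SD)IGS BR rats, 20/sex/group, were given the test compound in the diet at 0 (control), 2, 10 or 20 mg/kg bw/day for 93 consecutive days.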

[2] = In vitro metabolism by rat liver microsomes; type: in vitro ADME, Sprague-Dawley rat; conditions: S807 incubation, relative to S807 at time = 0
[3] = Pharmacokinetics of S807 in rats, single iv or oral dose; type: in vivo, Sprague-Dawley rats; conditions: for AUC(0-t) / Cmax / Tmax / Vd / half-life / clearance / bioavailability: Sprague-Dawley, rat, plasma; for clearance: CL (clearance), iv 1 mg/kg bw; for AUClast Ratio / Cmax Ratio: vs 20 mg/kg bw dose
In short: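 Sprague-Dawley rats, 4/sex, received a 1 mg/kg bw IV bolus in 20% PEG400/10% ethanol/2% DMSO/68% saline. Sampling was via jugular cannula at pre-dose and 2 min to 8 h. Oral groups (4/sex/group) were gavaged once with 20, 50 or 200 mg/kg bw in 1% methylcellulose and sampled from 15 min to 24 h. Plasma was assayed for parent and metabolites.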

[4] = In vitro metabolism by human liver microsomes; type: in vitro ADME; conditions: S807 incubation, relative to S807 at time = 0
[5] = tested on: S. typhimurium strains TA98, TA100, TA1535, TA1537 and E. coli strain WP2 uvrA; assay: Bacterial reverse mutation test; type: cell-based; conditions: 21–5000 μg/plate, plate incorporation and pre-incubation, ±S9
In short: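 The assay followed OECD Guideline 471 and used S. typhimurium TA98, TA100, TA1535 and TA1537 and E. coli WP2 uvrA. It was run with and without S9 from livers of Aroclor 1254-treated Sprague-Dawley rats. One compound was tested at 21–5000 μg/plate by plate incorporation and pre-incubation. The other was tested at 50–5000 μg/plate in an initial toxicity-mutation test and a confirmatory mutation test.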

[6] = tested on: Male Swiss albino (CD-1) mice, bone marrow PCEs; assay: In vivo micronucleus assay in mice, S807
In short: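 Swiss Albino (CD-1) mice received a single intraperitoneal injection of the test compound as a DMSO solution (132 mg/mL). Range finding used 3/sex/group at 500, 1000 or 2000 mg/kg bw, then added groups at 800 (3/sex) and 700 (3 males). The definitive phase used 175, 350 and 700 mg/kg bw, 21 animals/group. Readouts were bone-marrow mnPCE incidence and PCE/total erythrocyte ratio versus vehicle. Cyclophosphamide was the positive control.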

[7] = tested on: Chinese hamster ovary cells (CHO-WBL); assay: In vitro chromosome aberration test, CHO-WBL cells; type: cell-based
[8] = In vivo metabolism of S807 in rats; set-up: species or system Sprague-Dawley rats; conditions: male and female pooled rat plasma, 1 h post dose, 200 mg/kg bw oral
[9] = Dietary exposure estimates; set-up: species or system human
Sprague-Dawley Rats [10] = assay: 21-day dose-range finding toxicity study on S807; type: in vivo, Crl:CD(SD)IGS BR rats; conditions: 50, 100, 200 mg/kg bw/day food ad-mix, 21 days
In short: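 Dose-range finder for the 90-day study. Crl:CD(SD)IGS BR rats, 5/sex/group, received the test compound continuously in the diet at 50, 100 or 200 mg/kg bw/day for 21 days. One group of 5/sex served as control and received the vehicle diet.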

[11] = oral gavage 20 mg/kg bw, female
[12] = oral gavage 50 mg/kg bw, female
[13] = oral gavage 200 mg/kg bw, female

## CCCC(CCC)NC(=O)c1ccc2c(c1)OCO2 [S807, N-(heptan-4-yl)benzo[d][1,3]dioxole-5-carboxamide]
Sprague-Dawley Rats [1]
  Findings: No test-article related findings
  NOEL: 20 mg/kg bw/day
[2]; 10 min
  % MS (EIC) Peak Area: 70.0%
[2]; 20 min
  % MS (EIC) Peak Area: 34.0%
[3]; female, iv, 1 mg/kg
  AUC(0-t): 342 ± 81.4 ng·h/mL
  Cmax: 949 ± 222 ng/mL
  Tmax: 0.033 h
  Vd: 5.61 L/kg
  half-life: 3.02 ± 0.92 h
[3]; female, iv, 1 mg/kg, female rat
  clearance: 47.2 mL/min/kg
[3]; female, po, 20 mg/kg
  AUC(0-t): 166 ± 72.2 ng·h/mL
  Cmax: 187 ± 87.6 ng/mL
  Tmax: 0.25 h
  bioavailability: 2.43%
  half-life: 1.07 ± 0.67 h
[3]; female, po, 50 mg/kg
  AUC(0-t): 1410 ± 1020 ng·h/mL
  Cmax: 529 ± 379 ng/mL
  Tmax: 1 h
  bioavailability: 8.25%
  half-life: 1.17 ± 0.16 h
[3]; female, po, 200 mg/kg
  AUC(0-t): 108000 ± 27900 ng·h/mL
  Cmax: 9150 ± 2410 ng/mL
  Tmax: 3 h
  bioavailability: 158%
  half-life: 2.62 ± 0.2 h
[3]; iv, females
  CL as % of hepatic blood flow: 85.5%
[3]; iv, males
  CL as % of hepatic blood flow: 55.6%
[3]; male, iv, 1 mg/kg
  AUC(0-t): 491 ± 33.3 ng·h/mL
  Cmax: 1110 ± 237 ng/mL
  Tmax: 0.033 h
  Vd: 4.63 L/kg
  half-life: 3.02 ± 0.24 h
[3]; male, iv, 1 mg/kg, male rat
  clearance: 30.7 mL/min/kg
[3]; male, po, 20 mg/kg
  AUC(0-t): 182 ± 70.5 ng·h/mL
  Cmax: 174 ± 95.1 ng/mL
  Tmax: 0.313 h
  bioavailability: 1.85%
  half-life: 1.14 ± 0.35 h
[3]; male, po, 50 mg/kg
  AUC(0-t): 4890 ± 4960 ng·h/mL
  Cmax: 1270 ± 1170 ng/mL
  Tmax: 1.5 h
  bioavailability: 19.9%
  half-life: 1.83 ± 0.61 h
[3]; male, po, 200 mg/kg
  AUC(0-t): 101000 ± 19500 ng·h/mL
  Cmax: 10500 ± 937 ng/mL
  Tmax: 4 h
  bioavailability: 103%
  half-life: 2.49 ± 0.07 h
[3]; [11]
  AUClast Ratio: 1
  Cmax Ratio: 1
[3]; oral gavage 20 mg/kg bw, male
  AUClast Ratio: 1
  Cmax Ratio: 1
[3]; [12]
  AUClast Ratio: 8.49
  Cmax Ratio: 2.83
[3]; oral gavage 50 mg/kg bw, male
  AUClast Ratio: 26.9
  Cmax Ratio: 7.30
[3]; [13]
  AUClast Ratio: 651
  Cmax Ratio: 48.9
[3]; oral gavage 200 mg/kg bw, male
  AUClast Ratio: 555
  Cmax Ratio: 60.3
[4]; 10 min
  % MS (EIC) Peak Area: 89.4%
[4]; 20 min
  % MS (EIC) Peak Area: 80.8%
[4]; 60 min
  % MS (EIC) Peak Area: 65.0%
[5]
  Reverse mutation (in vitro), Result: not mutagenic; also recorded: Negative
[6]; 175, 350, 700 mg/kg bw (ip)
  Micronucleus formation (in vivo), Result: neither clastogenic nor aneugenic; also recorded: Negative
[6]; range finding, ip
  dose groups with deaths within 48 h of treatment: ≥ 800 mg/kg bw
[7]; 21–5000 μg/mL, 3 h −S9, 3 h +S9, 18 h −S9
  Chromosome aberration (in vitro), Result: did not induce chromosomal aberrations; also recorded: Negative
[7]; all conditions
  test article concentration with precipitate in the cell cultures: ≥ 62 µg/mL
[8]
  MS (EIC) Peak Area: 29,000,000 cps
[9]; NOEL 20 mg/kg bw/day
  NOEL as times the estimated dietary exposure (mTAMDI): 2560 times
[9]; NOEL 20 mg/kg bw/day vs 4.9 μg/kg bw/day
  margin of safety, NOEL vs estimated use: > 4000 fold
Sprague-Dawley Rats [10]
  Findings: Lower bw gain in females at 200 mg/kg bw/day; increased liver weight in females at 100 and 200 mg/kg bw/day; histomorphological changes in livers of both male and females at all doses
  NOEL: < 50 mg/kg bw/day
